The source of these data is ChEMBL document CHEMBL4765345, “Design, synthesis, and biological evaluation of dual targeting inhibitors of histone deacetylase 6/8 and bromodomain BRPF1” (Eur J Med Chem, 2020).

The structures appear in SMILES notation.

Assay [1] has as its target T1, Histone deacetylase 1 (Homo sapiens, UniProt Q13547). Briefly: Inhibition of recombinant human HDAC1 at 10 uM using Z-(Ac)Lys-AMC as substrate after 90 mins by fluorescence based micro plate assay. A digest of the protocol:
(§1)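 Recombinant human HDAC1 or HDAC6 incubated 90 min at 37 °C with 10.5 μM ZMAL (Z-(Ac)Lys-AMC) and increasing inhibitor concentrations, using a homogeneous fluorescence assay. Fluorescence read at Ex 390/Em 460 nm.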

Assay [2] deals with T2, Histone deacetylase 8 (Homo sapiens, UniProt Q9BY41).
T2 sequence (Q9BY41 whole entry): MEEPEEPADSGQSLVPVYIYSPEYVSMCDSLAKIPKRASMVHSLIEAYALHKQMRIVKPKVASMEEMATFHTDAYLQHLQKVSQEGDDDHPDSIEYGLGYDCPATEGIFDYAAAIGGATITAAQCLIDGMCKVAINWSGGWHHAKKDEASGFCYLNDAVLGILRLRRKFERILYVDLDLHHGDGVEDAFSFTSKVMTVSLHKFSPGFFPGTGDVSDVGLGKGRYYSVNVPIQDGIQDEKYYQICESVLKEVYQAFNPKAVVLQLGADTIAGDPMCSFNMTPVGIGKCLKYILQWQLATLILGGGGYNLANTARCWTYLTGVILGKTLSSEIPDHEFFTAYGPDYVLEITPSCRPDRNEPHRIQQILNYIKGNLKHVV
Briefly: Inhibition of human recombinant HDAC8 using H2N-Arg-His-Lys(Ac)-Lys(Ac)-AMC as substrate after 90 mins by fluorescence based micro plate assay.

Assay [3] deals with T1, Histone deacetylase 1. Briefly: Inhibition of recombinant human HDAC1 at 1 uM using Z-(Ac)Lys-AMC as substrate after 90 mins by fluorescence based micro plate assay. A digest of the protocol:
as §1

Assay [4] concerns the target T3, Protein deacetylase HDAC6 (Homo sapiens) (UniProt Q9UBN7).
T3 sequence (whole entry): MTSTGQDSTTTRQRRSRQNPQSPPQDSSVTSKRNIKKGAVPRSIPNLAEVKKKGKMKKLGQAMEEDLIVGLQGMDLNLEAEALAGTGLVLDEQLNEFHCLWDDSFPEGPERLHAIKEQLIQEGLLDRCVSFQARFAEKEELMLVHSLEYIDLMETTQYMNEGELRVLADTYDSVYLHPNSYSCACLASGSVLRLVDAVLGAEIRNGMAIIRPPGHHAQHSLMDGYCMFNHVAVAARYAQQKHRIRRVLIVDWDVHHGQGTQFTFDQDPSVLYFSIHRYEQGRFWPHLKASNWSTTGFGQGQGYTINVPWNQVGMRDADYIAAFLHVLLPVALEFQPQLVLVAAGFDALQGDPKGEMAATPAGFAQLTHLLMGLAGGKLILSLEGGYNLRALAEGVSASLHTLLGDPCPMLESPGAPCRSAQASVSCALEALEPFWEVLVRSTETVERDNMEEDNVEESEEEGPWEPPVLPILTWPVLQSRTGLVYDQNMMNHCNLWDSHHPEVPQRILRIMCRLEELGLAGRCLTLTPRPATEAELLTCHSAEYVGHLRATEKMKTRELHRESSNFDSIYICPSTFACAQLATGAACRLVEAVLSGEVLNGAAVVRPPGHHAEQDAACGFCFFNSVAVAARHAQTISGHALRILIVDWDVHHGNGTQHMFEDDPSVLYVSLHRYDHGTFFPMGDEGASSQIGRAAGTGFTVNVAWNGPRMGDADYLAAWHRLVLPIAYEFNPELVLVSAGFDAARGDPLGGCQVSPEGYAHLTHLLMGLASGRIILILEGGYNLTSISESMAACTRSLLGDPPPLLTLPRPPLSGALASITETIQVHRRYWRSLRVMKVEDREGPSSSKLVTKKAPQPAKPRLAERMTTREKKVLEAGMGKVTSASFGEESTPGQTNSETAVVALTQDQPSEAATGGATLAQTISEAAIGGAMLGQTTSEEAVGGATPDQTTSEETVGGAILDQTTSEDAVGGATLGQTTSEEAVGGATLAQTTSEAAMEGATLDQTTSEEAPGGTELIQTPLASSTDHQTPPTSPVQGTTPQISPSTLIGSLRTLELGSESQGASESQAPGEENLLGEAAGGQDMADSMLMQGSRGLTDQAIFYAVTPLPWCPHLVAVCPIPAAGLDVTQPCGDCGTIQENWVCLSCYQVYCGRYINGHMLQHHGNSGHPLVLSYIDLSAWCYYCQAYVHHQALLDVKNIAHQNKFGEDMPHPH
Briefly: Inhibition of recombinant human HDAC6 at 1 uM using Z-(Ac)Lys-AMC as substrate after 90 mins by fluorescence based micro plate assay. The method, boiled down: as §1

In assay [5] the test system is HL-60. Briefly: Antiproliferative activity against human HL60 assessed as reduction in cell growth at 20 uM by CellTiter-non radioactive cell proliferation assay. It counts as functional.

T1 sequence (Q13547 whole entry): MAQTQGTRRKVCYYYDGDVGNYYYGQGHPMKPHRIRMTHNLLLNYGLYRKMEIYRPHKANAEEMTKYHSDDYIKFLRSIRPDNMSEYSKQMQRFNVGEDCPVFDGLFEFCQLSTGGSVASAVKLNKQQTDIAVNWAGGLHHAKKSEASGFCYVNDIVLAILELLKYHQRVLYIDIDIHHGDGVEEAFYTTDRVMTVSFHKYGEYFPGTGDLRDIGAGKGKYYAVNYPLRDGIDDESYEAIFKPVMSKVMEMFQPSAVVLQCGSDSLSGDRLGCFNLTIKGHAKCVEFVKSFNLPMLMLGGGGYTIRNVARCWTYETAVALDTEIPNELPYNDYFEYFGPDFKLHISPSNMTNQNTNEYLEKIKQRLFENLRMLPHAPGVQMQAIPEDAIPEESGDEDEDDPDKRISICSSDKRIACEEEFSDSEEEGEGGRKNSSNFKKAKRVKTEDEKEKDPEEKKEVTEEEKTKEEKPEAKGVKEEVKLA

In general, inhibition refers to the relative decrease from the control value, in per cent. The IC50 is the concentration that inhibits the measured activity by half. In the case of `COc1ccc(C(=O)NO)cc1S(=O)(=O)Nc1ccc2c(c1)cc(C)c(=O)n2C`, the inhibition in assay [1] is 38%; in assay [3], 6%; in assay [4], 21%. For the same molecule, in assay [2], the concentration for half-maximal inhibition (IC50) turned out to be 443 nM. In assay [5], the inhibition at 20 µM is 10%.
